Assay results published in ChEMBL document CHEMBL1146239, “Kadsuphilols A-H, oxygenated lignans from Kadsura philippinensis” (J Nat Prod, 2007).

Tests used:
Type in all cases: functional
[1] = DPPH radical scavenging activity at 25 uM
Method in brief: (§1)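 Compound dilutions prepared in 100% DMSO, mixed with 100 µM DPPH in ethanol at 37 °C, shaken vigorously and left to stand 30 min. Absorbance read at 517 nm by UV-vis spectrophotometry. Scavenging reported as percent at 100, 50, 25, 12.5 and 6.25 µM. Vitamins C and E served as standards.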

[2] = DPPH radical scavenging activity at 100 uM; method in brief: as §1
[3] = DPPH radical scavenging activity at 50 uM; method in brief: as §1
[4] = DPPH radical scavenging activity at 6.25 uM; method in brief: as §1
[5] = DPPH radical scavenging activity at 12.5 uM; method in brief: as §1

| Molecule | Activity [1] | Activity [2] | Activity [3] | Activity [4] | Activity [5] | inhibition [2] |
| --- | --- | --- | --- | --- | --- | --- |
| O=C1O[C@H]([C@@H](O)CO)C(O)=C1O | 24.9% | 39% | 36.7% | 19.2% | 20.7% |  |
| C/C=C(\C)C(=O)O[C@H]1[C@@](C)(O)[C@@H](C)[C@H]2O[C@@]13CC(=O)C(OC)=C(OC)C31COc3c4c(cc2c31)OCO4 (stereo not given in full) | -3.2% | -2.8% | -3.7% | -5.3% | -4.7% |  |
| C/C=C(\C)C(=O)O[C@H]1[C@@](C)(O)[C@@H](C)[C@H]2O[C@@]13CC(OC)=C(OC)C(=O)C31COc3c4c(cc2c31)OCO4 (stereo not given in full) | 6.1% | 8.4% | 6.6% | 3.9% | 3.9% |  |
| COc1cc2c(c(OC)c1O)-c1c(cc(OC)c(OC)c1O)C[C@@H](C)[C@@H](C)[C@H]2OC(=O)/C=C/c1ccccc1 | 32.2% | 38.1% | 34.4% | 10% | 28.1% |  |
| VITAMIN E | 12.6% | 17.6% | 12.9% | 1.3% | 4.9% |  |
| C/C=C(\C)C(=O)O[C@@H]1c2cc3c(c4c2C2(CO4)C(=O)C(OC)=C(OC)C=C2[C@@H](OC(=O)c2ccccc2)[C@@](C)(O)[C@H]1C)OCO3 (stereo not given in full) | 32% | 35.6% | 33.9% | 20.2% | 13.8% |  |
| COc1cc2c(c(O)c1OC)-c1c(cc3c(c1OC)OCO3)[C@H](O)[C@H](C)[C@H](C)C2 | -10.7% | -4.2% | -1.6% | -38.9% | -18.5% |  |
| C/C=C(\C)C(=O)O[C@H]1c2cc3c(c(OC)c2-c2c(cc(OC)c(OC)c2O)[C@H](OC(=O)/C(C)=C/C)[C@@]2(CO2)[C@H]1C)OCO3 | 48.1% |  | 51.4% | 47.4% | 46.2% | 54.7% |
| C/C=C(\C)C(=O)O[C@@H]1C2=CC(OC)=C(OC)C(=O)C23COc2c4c(cc(c23)[C@@H](OC(=O)c2ccccc2)[C@H](C)[C@]1(C)O)OCO4 (stereo not given in full) | 11.4% | 12.9% | 12.8% | 8.6% | 10.3% |  |
| COc1cc2c(c(O)c1OC)-c1c(cc3c(c1OC)OCO3)[C@H](OC(=O)c1ccccc1)[C@H](C)[C@H](C)[C@H]2OC(C)=O | -32.2% | -23.1% | -30.8% | -35.6% | -33.8% |  |
